From PMC3831721 (Indian Journal of Pharmaceutical Sciences, 2013)

Tested on: Sprague Dawley rats
Test: Antiinflammatory activity, carrageenan hind paw edema method
Type: in vivo
Settings: rat, oral, equivalent to 20 mg/kg
How it was run: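 Sprague Dawley rats (100-200 g), six per group (3 male, 3 female). Test compound given orally in 1% sodium CMC suspension, equivalent to 20 mg/kg; controls received 1% CMC only. After 30 min, 0.1 ml 1% w/v carrageenan in normal saline injected into the right hind paw plantar surface. Paw volume measured by plethysmometer before dosing and at 0.5, 1, 2, 4 and 6 h. %inhibition = (1−Vt/Vc)×100, using mean relative volume change.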

## CCc1cccc2c3c([nH]c12)C(CC)(CC(=O)O)OCC3 (racemic) [EC, (RS)-2-(1,8-Diethyl-4,9-dihydro-3H-pyrano[3,4-b]indol-1-yl) acetic acid]
  Antiinflammatory activity (6 h) Inhibition of edema (%): 81.9%
